From ChEMBL document CHEMBL5038619, “Interfering with the Tumor-Immune Interface: Making Way for Triazine-Based Small Molecules as Novel PD-L1 Inhibitors” (J Med Chem, 2021)
The source made the active and inactive calls. The rule behind the calls is not given here.

What was measured:
[1] = molecular target: Programmed cell death 1 ligand 1 (Homo sapiens) (UniProt Q9NZQ7); assay: Binding affinity to human PD-L1 expressing on exosomes assessed as decrease in […] intensity at 0.5 mM by WL-NMR spectroscopy
[2] = molecular target: Programmed cell death 1 ligand 1 (Homo sapiens) (UniProt Q9NZQ7); assay: Binding affinity to human PD-L1 expressing on exosomes assessed as decrease in […] intensity at 0.5 mM by STD-NMR spectroscopy
[3] = molecular target: T1, Programmed cell death protein 1/Programmed cell death 1 ligand 1 (Homo sapiens, UniProt Q9NZQ7); assay: Inhibition of human recombinant PD-1/PDL-1 interaction measured by HTRF assay; type: protein-complex assay
[4] = molecular target: T1, Programmed cell death protein 1/Programmed cell death 1 ligand 1; assay: Inhibition of PD-1/PDL-1 (unknown origin) binding; type: protein-complex assay
[5] = tested on: PC-9; assay: Immunomodulatory activity in human PC9 cells expressing PD-L1 assessed as morphological changes at 1 uM measured after 48 hrs by phase-contrast microscopy; type: functional, cell-based
[6] = tested on: PC-9; assay: Immunomodulatory activity in human PC9 cells expressing PD-L1 co-cultured stimulated PMBC cells assessed as induction of apoptosis at 1 uM for 48 hr by Annexin V-FITC and propidium iodide based flow cytometry; type: functional, cell-based
Outline: (§1)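 In the same PBMC/cancer-cell co-culture (1 μM compound for 1 h before TransAct anti-CD3/CD28 stimulation, 1 μg/mL each), cells were harvested after 48 h. They were stained with annexin V-FITC/PI and analysed by flow cytometry. Results are mean fraction of annexin V+ cells ± SD, three independent experiments.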

[7] = tested on: HaCaT; assay: Cytotoxicity against human HaCaT cells assessed as reduction in cell viability at 100 uM for 24 hrs by CCK-8 assay; type: toxicity, cell-based
Outline: (§2)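 Cells were seeded at 1×10^4/well in triplicate and exposed to 0.1–100 μM compound with DMSO held at 0.02% in all wells. Untreated wells served as reference. After 24 or 48 h at 37 °C, 5% CO2, viability was read by CCK-8 at 450 nm (reference 600 nm). Results are percent survival versus untreated, mean ± SD of three independent experiments in triplicate.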

[8] = tested on: HCC827; assay: Immunomodulatory activity in human HCC827 cells expressing PD-L1 co-cultured stimulated PMBC cells assessed as reduction in cell viability at 1 uM for 48 hr by CCK8 assay; type: functional, cell-based
Outline: (§3)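 PC9 or HCC827 cells were co-cultured 48 h with PBMCs, treated with 1 μM compound and stimulated 1 h later with anti-CD3/anti-CD28 (1 μg/mL each). PBMCs were then removed by PBS washes and viability of the remaining cancer cells was read by CCK-8. Results are percent survival versus untreated, mean ± SD of three independent experiments in triplicate.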

[9] = tested on: HCC827; assay: Immunomodulatory activity in human HCC827 cells expressing PD-L1 co-cultured stimulated PMBC cells assessed as induction of apoptosis at 1 uM for 48 hr by Annexin V-FITC and propidium iodide based flow cytometry; type: functional, cell-based; outline: as §1
[10] = tested on: PC-9; assay: Immunomodulatory activity in human PC9 cells expressing PD-L1 co-cultured stimulated PMBC cells assessed as IFN-gamma release level at 1 uM measured after 48 hr by ELISA; type: functional, cell-based
Outline: (§4)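 Co-culture: PC9 or HCC827 cells (2×10^5/well) plus 2×10^6 PBMCs, 1 μM compound, then anti-CD3/anti-CD28 TransAct (1 μg/mL each) 1 h later. After 48 h, IFN-γ in the medium was measured by sandwich ELISA (450 nm). Values are mean ± SD of three independent experiments in triplicate; two-sided t-test.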

[11] = tested on: HaCaT; assay: Cytotoxicity against human HaCaT cells assessed as reduction in cell viability at 10 uM for 24 hrs by CCK-8 assay; type: toxicity, cell-based; outline: as §2
[12] = Cytotoxicity against human PBMC cells assessed as reduction in cell viability at 100 uM for 48 hrs by CCK-8 assay; type: toxicity, cell-based; outline: as §2
[13] = tested on: HCC827; assay: Immunomodulatory activity in human HCC827 cells expressing PD-L1 assessed as morphological changes at 1 uM measured after 48 hrs by phase-contrast microscopy; type: functional, cell-based
[14] = tested on: HaCaT; assay: Cytotoxicity against human HaCaT cells assessed as reduction in cell viability at 100 uM for 48 hrs by CCK-8 assay; type: toxicity, cell-based; outline: as §2
[15] = tested on: HCC827; assay: Immunomodulatory activity in human HCC827 cells expressing PD-L1 co-cultured stimulated PMBC cells assessed as morphological changes at 1 uM measured after 48 hrs by phase-contrast microscopy; type: functional, cell-based
Outline: (§5)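 PC9 or HCC827 cells (2×10^5/well, 24 h) were co-cultured with 2×10^6 PBMCs. Compound was added at 1 μM, and 1 h later PBMCs were stimulated with anti-CD3/anti-CD28 TransAct (1 μg/mL each). Controls were unstimulated PBMCs and untreated cancer cells. After 48 h, phase-contrast microscopy was used to look for junction disruption, nuclear swelling, vacuolization, cytosol shrinkage and membrane rupture.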

[16] = Cytotoxicity against human PBMC cells assessed as reduction in cell viability at 10 uM for 24 hrs by CCK-8 assay; type: toxicity, cell-based; outline: as §2
[17] = tested on: PC-9; assay: Immunomodulatory activity in human PC9 cells expressing PD-L1 co-cultured stimulated PMBC cells assessed as morphological changes at 1 uM measured after 48 hrs by phase-contrast microscopy; type: functional, cell-based; outline: as §5
[18] = tested on: PC-9; assay: Cytotoxicity against human PC-9 cells assessed as reduction in cell viability at 10 uM for 48 hrs by CCK-8 assay; type: toxicity, cell-based; conditions: pc-9, 48 h; outline: as §2
[19] = tested on: HCC827; assay: Cytotoxicity against human HCC827 cells assessed as reduction in cell viability at 10 uM for 48 hrs by CCK-8 assay; type: toxicity, cell-based; conditions: hcc827, 48 h; outline: as §2
[20] = tested on: PC-9; assay: Cytotoxicity against human PC-9 cells assessed as reduction in cell viability at 100 uM for 24 hrs by CCK-8 assay; type: toxicity, cell-based; conditions: pc-9, 24 h; outline: as §2
[21] = tested on: HCC827; assay: Immunomodulatory activity in human HCC827 cells expressing PD-L1 co-cultured stimulated PMBC cells assessed as IFN-gamma release level at 1 uM measured after 48 hr by ELISA; type: functional, cell-based; outline: as §4
[22] = tested on: HaCaT; assay: Cytotoxicity against human HaCaT cells assessed as reduction in cell viability at 10 uM for 48 hrs by CCK-8 assay; type: toxicity, cell-based; outline: as §2
[23] = Cytotoxicity against human PBMC cells assessed as reduction in cell viability at 10 uM for 48 hrs by CCK-8 assay; type: toxicity, cell-based; outline: as §2
[24] = tested on: HCC827; assay: Cytotoxicity against human HCC827 cells assessed as reduction in cell viability at 100 uM for 24 hrs by CCK-8 assay; type: toxicity, cell-based; conditions: hcc827, 24 h; outline: as §2
[25] = tested on: HCC827; assay: Cytotoxicity against human HCC827 cells assessed as reduction in cell viability at 100 uM for 48 hrs by CCK-8 assay; type: functional, cell-based; outline: as §2
[26] = tested on: HCC827; assay: Cytotoxicity against human HCC827 cells assessed as reduction in cell viability at 10 uM for 24 hrs by CCK-8 assay; type: toxicity, cell-based; conditions: hcc827, 24 h; outline: as §2
[27] = tested on: PC-9; assay: Cytotoxicity against human PC-9 cells assessed as reduction in cell viability at 100 uM for 48 hrs by CCK-8 assay; type: toxicity, cell-based; conditions: pc-9, 48 h; outline: as §2
[28] = tested on: PC-9; assay: Immunomodulatory activity in human PC9 cells expressing PD-L1 co-cultured stimulated PMBC cells assessed as reduction in cell viability at 1 uM for 48 hr by CCK8 assay; type: functional, cell-based; outline: as §3
[29] = molecular target: Programmed cell death 1 ligand 1 (Homo sapiens) (UniProt Q9NZQ7); conditions: dose 32.0 µM
[30] = tested on: PC-9; assay: Cytotoxicity against human PC-9 cells assessed as reduction in cell viability at 10 uM for 24 hrs by CCK-8 assay; type: toxicity, cell-based; conditions: pc-9, 24 h; outline: as §2
[31] = Cytotoxicity against human PBMC cells assessed as reduction in cell viability at 100 uM for 24 hrs by CCK-8 assay; type: toxicity, cell-based; outline: as §2

Sequence of Programmed cell death 1 ligand 1 (Homo sapiens) (Q9NZQ7 whole entry): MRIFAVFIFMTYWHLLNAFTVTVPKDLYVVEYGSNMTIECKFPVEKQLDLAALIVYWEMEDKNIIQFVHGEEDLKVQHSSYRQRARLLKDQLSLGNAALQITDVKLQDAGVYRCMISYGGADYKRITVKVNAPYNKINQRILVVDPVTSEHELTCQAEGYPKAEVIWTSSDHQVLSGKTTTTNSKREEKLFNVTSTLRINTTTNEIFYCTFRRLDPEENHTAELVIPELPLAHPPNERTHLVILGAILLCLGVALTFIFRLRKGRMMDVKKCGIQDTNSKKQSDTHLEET
T1 sequence (Q15116 whole entry): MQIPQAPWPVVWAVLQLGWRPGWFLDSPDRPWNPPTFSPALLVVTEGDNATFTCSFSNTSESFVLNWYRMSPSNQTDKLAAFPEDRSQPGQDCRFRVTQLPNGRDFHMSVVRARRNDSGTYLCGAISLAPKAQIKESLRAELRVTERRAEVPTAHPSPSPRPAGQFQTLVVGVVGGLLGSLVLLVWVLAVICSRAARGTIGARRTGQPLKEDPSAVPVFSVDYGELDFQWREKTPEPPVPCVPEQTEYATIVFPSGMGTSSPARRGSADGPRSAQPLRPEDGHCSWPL
T1 sequence (Q9NZQ7 whole entry): as the sequence (Q9NZQ7 whole entry) above

With COC(=O)[C@H](Cc1c[nH]cn1)Nc1ncnc(OCc2cccc(-c3ccccc3)c2C)n1 the Activity [1] was “Active” and the Activity [2] was “Active”.
For Cc1c(COc2ncnc(N[C@@H](Cc3c[nH]cn3)C(=O)O)n2)cccc1-c1ccccc1, the IC50 [3] was over 5 µM.
With Cc1c(COc2ccc(CNCCO)n3cnnc23)cccc1-c1ccc2c(c1)OCCO2 the IC50 [4] was 0.0923 µM.
For Cc1c(COc2ncnc(NCCNS(C)(=O)=O)n2)cccc1-c1ccccc1, the IC50 [3] was 0.241 µM.
In the case of CC(=O)NCCNc1ncnc(OCc2cccc(-c3ccccc3)c2C)n1, the Activity [5] is reported as “inactive”, the Activity [6] is reported as “Active” and the Activity [7] is reported as “Toxic”. For the same compound, the Activity [8] was “Active”, the Activity [9] was “Active” and the Activity [10] was “Active”. The Activity [11] was “Non-Toxic”, the Activity [12] was “Toxic” and the Activity [13] was “inactive”. The Activity [14] was “Toxic”, the Activity [15] was “Active” and the Activity [16] was “Non-Toxic”. The Activity [17] was “Active”, the Activity [18] was “Non-Toxic” and the Activity [19] was “Non-Toxic”. For the same compound, the Activity [20] was “Toxic”, the Activity [21] was “Active” and the Activity [22] was “Non-Toxic”. The Activity [23] was “Non-Toxic”, the Activity [24] was “Toxic” and the Activity [25] was “Toxic”. For the same compound, the Activity [26] was “Non-Toxic”, the Activity [27] was “Toxic” and the Activity [28] was “Active”. The Tm [29] was 49 °C, the Activity [30] was “Non-Toxic” and the IC50 [3] was 0.115 µM.
For Cc1c(COc2ccc(CN3CCCC[C@H]3C(=O)NCCN)c(OCc3cccc(C#N)c3)c2)cccc1-c1ccccc1, the IC50 [4] was 0.0091 µM.
Work on CC(=O)NCCNc1nc(OCc2cccc(C#N)c2)nc(OCc2cccc(-c3ccccc3)c2C)n1 yielded an IC50 [3] of over 5 µM.
In the case of CC(=O)NCCCNc1ncnc(OCc2cccc(-c3ccccc3)c2C)n1, the IC50 [3] is reported as 2.15 µM.
CC(C)(C)OC(=O)NCCNc1nc(OCc2ccccc2)nc(N2CCC[C@H]2C(=O)NCc2ccccc2)n1 showed an IC50 [3] of over 5 µM.
Compound Cc1c(COc2nc(N[C@@H](Cc3c[nH]cn3)C(=O)O)nc(OCc3cccc(C#N)c3)n2)cccc1-c1ccccc1 has an IC50 [3] of over 5 µM.
In the case of COC(=O)[C@H](Cc1c[nH]cn1)Nc1nc(OCc2cccc(C#N)c2)nc(OCc2cccc(-c3ccccc3)c2C)n1, the IC50 [3] is reported as over 5 µM.
For COc1cc(C(=O)N2CCC3C(c4ccccc4)=CC=CC32)ccc1CNCCO (configuration not stated), the IC50 [4] was 0.132 µM.
In the case of Cc1c(COc2ncnc(NCCS(N)(=O)=O)n2)cccc1-c1ccccc1, the IC50 [3] is reported as 0.551 µM.
CC(=O)NCCNc1nc(O)nc(OCc2cccc(-c3ccccc3)c2C)n1 showed an IC50 [3] of over 5 µM.
With O=C(O)[C@@H]1CCCCN1Cc1ccc(OCc2cccc(-c3ccccc3)c2Br)c(Br)c1 the IC50 [4] was 0.015 µM.
With CC(=O)NCCNc1nc(C)nc(OCc2cccc(-c3ccccc3)c2C)n1 the IC50 [3] was over 5 µM.
In the case of COc1nc(NCCNC(C)=O)nc(OCc2cccc(-c3ccccc3)c2C)n1, the IC50 [3] is reported as 1.53 µM.
Compound Cc1c(COc2ccc(CN[C@H](CO)C(=O)O)c(OCc3cncc(C#N)c3)n2)cccc1-c1ccccc1 has an IC50 [4] of 0.012 µM.
In the case of COc1nc(OCc2cccc(-c3ccccc3)c2C)ccc1CNCCNC(C)=O, the Activity [5] is reported as “inactive”, the Activity [6] is reported as “Active” and the Activity [7] is reported as “Toxic”. The Activity [8] was “Active”, the Activity [9] was “Active” and the Activity [10] was “Active”. The Activity [11] was “Non-Toxic”, the Activity [12] was “Toxic” and the Activity [13] was “inactive”. The Activity [14] was “Toxic”, the Activity [15] was “Active” and the Activity [16] was “Non-Toxic”. The Activity [17] was “Active”, the Activity [18] was “Non-Toxic” and the Activity [19] was “Non-Toxic”. The Activity [20] was “Toxic”, the Activity [21] was “Active” and the Activity [22] was “Non-Toxic”. For the same compound, the Activity [23] was “Non-Toxic”, the Activity [24] was “Toxic” and the Activity [25] was “Toxic”. For the same compound, the Activity [26] was “Non-Toxic”, the Activity [31] was “Toxic” and the Activity [27] was “Toxic”. For the same compound, the Activity [28] was “Active”, the Tm [29] was 53 °C and the Activity [30] was “Non-Toxic”.
